From ChEMBL document CHEMBL1136739, “Modes of methyleneoxy bridging and their effect on tetrahydronaphthalene lignan cytotoxicity” (2003) come the findings set out here.

Assay [1] relates to Panel (Carcinoma cell lines). The assay is described as follows: Mean graph midpoint for growth inhibition of all human cancer cell lines. The format is functional. In a few lines: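 Mean graph midpoint: the average GI50 (molar) over all human cancer cell lines successfully tested in the 60 cell line panel, expressed as log GI50.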
The test system of a further assay is SR. The experiment in a line: Cytotoxicity against leukemia SR cell line. The format is functional. Conditions: Homo sapiens. In a few lines: (§1)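 Tested in the 60 human cancer cell line panel, after a preliminary one-dose screen in three cell lines. The value is the molar concentration giving 50% growth inhibition (GI50), reported as log GI50 for each cell line.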

The next assay concerns NCI-H322M. The experiment in a line: Cytotoxicity against lung […] cell line. Particulars: Homo sapiens. The assay is classed as functional. In a few lines: as §1
Another assay deals with OVCAR-3. The assay is described as follows: Cytotoxicity against ovarian OVCAR-3 cell line. The format is functional. Conditions: Homo sapiens. In a few lines:
as §1

The subject of another assay is OVCAR-4. The experiment in a line: Cytotoxicity against […] OVCAR-4 cell line. The assay is classed as functional. Particulars: Homo sapiens. In short, it runs like this:
as §1

The next assay has as its system SN12C. The experiment in a line: Cytotoxicity against renal SN12C cell line. The assay is classed as functional. Conditions: Homo sapiens. In a few lines: as §1
The subject of a further assay is MDA-MB-435 (human). The assay is described as follows: Cytotoxicity against breast MDA-MB-435 cell line.
A further assay has as its system DU-145. The assay is described as follows: Cytotoxicity against prostate DU-145 cell line. The format is functional. Conditions: Homo sapiens. In a few lines: as §1
For another assay, the system named is SF-539. The assay is described as follows: Cytotoxicity against CNS SF-539 cell line. The assay is classed as functional. Particulars: Homo sapiens. In short, it runs like this: as §1
Another assay concerns HCT-116. The experiment in a line: Cytotoxicity against colon HCT116 cell line. The assay is classed as functional. Conditions: Homo sapiens. In short, it runs like this:
as §1

The next assay deals with UACC-62. The experiment in a line: Cytotoxicity against melanoma UACC-62 cell line. The assay is classed as functional. Particulars: Homo sapiens. In a few lines: as §1
For another assay, the system named is HOP-62. The experiment in a line: Cytotoxicity against lung HOP-62 cell line. The format is functional. Particulars: Homo sapiens. In short, it runs like this: as §1
The test system of another assay is SNB-75. The experiment in a line: Cytotoxicity against prostate CNS SNB-75 cell line. The assay is classed as functional. Conditions: Homo sapiens. In short, it runs like this: as §1
Where [2] appears, read: in the assay text read “CNS” for “prostate CNS”.

SMILES strings stand for the structures.

By GI50 is commonly meant the concentration that inhibits growth by half. The compound `COc1cc2c(cc1OC)[C@@H]1OC[C@H]([C@@H]2c2cc(OC)c(OC)c(OC)c2)[C@@H]1CO` gave a GI50 in [1] greater than 100 µM.

As for `COc1cc2c(cc1OC)[C@H]1c3cc(OC)c(OC)c(OC)c3OC[C@H]1[C@H](CO)C2`, the GI50 is 18.2 µM in the assay on SR; 8.71 µM with NCI-H322M; 15.1 µM in the assay with OVCAR-3; 1.95 µM in the assay with OVCAR-4; 25.1 µM with SN12C; 18.2 µM in the assay on MDA-MB-435 (human). Moreover, the GI50 in [1] was 20 µM; in the assay with DU-145, 22.9 µM; in the assay with SF-539, 24.5 µM; in the assay on HCT-116, 22.4 µM; in the assay on UACC-62, 20 µM; in the assay on HOP-62 it was 60.3 µM. The compound also gave a GI50 in the assay on SNB-75 (setting [2]) of 3.63 µM.

Turning to `COc1cc([C@]23OC[C@H](Cc4cc5c(cc42)OCO5)[C@@H]3CO)cc(OC)c1OC`, the GI50 in the assay with SR was 0.589 µM; in the assay with NCI-H322M it was 6.17 µM; in the assay on OVCAR-3 it was 1.45 µM; with OVCAR-4, 23.4 µM; with MDA-MB-435 (human), 0.295 µM; in assay [1] it was 4.07 µM. The GI50 in the assay on DU-145 is 2.63 µM; in the assay on SF-539, 2.51 µM; in the assay on HCT-116, 2.88 µM; with UACC-62, 4.27 µM; in the assay on HOP-62 it was 4.37 µM; in the assay on SNB-75 (setting [2]) it was 2.69 µM.

For the compound `COc1cc2c(c(OC)c1OC)OC[C@H]1[C@H](COC(C)=O)Cc3cc4c(cc3[C@@H]21)OCO4`, the GI50 with SR was 21.9 µM; with OVCAR-3, 56.2 µM; with OVCAR-4 it was 47.9 µM; in the assay on SN12C it was 40.7 µM; with MDA-MB-435 (human), 39.8 µM; in assay [1], 40.7 µM. Moreover, the GI50 was 70.8 µM in the assay with DU-145; 57.5 µM with SF-539; 61.7 µM in the assay with HCT-116; 31.6 µM in the assay on UACC-62; 67.6 µM in the assay on HOP-62.

On to `COc1ccc(C23OCC24C2COC(c5cc(OC)c(OC)cc53)C24)cc1OC` (stereo unspecified), for which the concentration for 50% growth inhibition (GI50) (in the assay with OVCAR-3; in the assay on MDA-MB-435 (human); in assay [1]; in the assay on DU-145; in the assay on SF-539; with HCT-116) was greater than 100 µM in each case. Besides, the GI50 with UACC-62 and in the assay on HOP-62 was greater than 100 µM in each case.

Regarding `COc1cc([C@]23OC[C@H](Cc4cc5c(cc42)OCO5)[C@@H]3C)cc(OC)c1OC`, the GI50 was 0.148 µM in the assay with SR; 2.14 µM in the assay on NCI-H322M; 0.186 µM in the assay with OVCAR-3; 0.38 µM in the assay with OVCAR-4; 5.37 µM with SN12C; 0.851 µM in assay [1]. Also, the concentration for 50% growth inhibition (GI50) in the assay with DU-145 was 0.479 µM; with HCT-116 it was 0.437 µM; in the assay on UACC-62, 0.407 µM; with HOP-62 it was 0.794 µM; in the assay on SNB-75 it was 0.38 µM.

In the case of `COc1cc2c(cc1OC)C1(c3cc(OC)c(OC)c(OC)c3)OCC13C1COC2C13` (stereo unspecified), the GI50 in the assay with OVCAR-3 was 30.2 µM; in the assay on SN12C, 34.7 µM; with MDA-MB-435 (human) it was 19.5 µM; in assay [1] it was 41.7 µM; with DU-145 it was 29.5 µM; in the assay on SF-539 it was 31.6 µM. The GI50 with HCT-116 is 28.2 µM; in the assay with UACC-62, 69.2 µM; in the assay with HOP-62, 70.8 µM.

For `COc1cc2c(cc1OC)[C@]1(c3cc(OC)c(OC)c(OC)c3)OC[C@H](C2)[C@@H]1CO`, the GI50 is 44.7 µM in the assay with SR; 43.7 µM with NCI-H322M; 24 µM with OVCAR-3; 77.6 µM in the assay on OVCAR-4; 58.9 µM in the assay on SN12C; 6.76 µM in the assay with MDA-MB-435 (human). The GI50 in [1] was 47.9 µM; with DU-145, 30.2 µM; with SF-539, 17.8 µM; in the assay with HCT-116, 30.2 µM; in the assay on UACC-62, 63.1 µM; in the assay on HOP-62, 47.9 µM.

For `COc1cc(C23OCC24C2COC(c5cc6c(cc53)OCO6)C24)cc(OC)c1OC` (stereo unspecified), the GI50 was less than 0.01 µM with OVCAR-3; less than 0.01 µM with MDA-MB-435 (human); 0.0182 µM in assay [1]; less than 0.01 µM in the assay on DU-145; less than 0.01 µM in the assay with SF-539; less than 0.01 µM in the assay on HCT-116. Moreover, the GI50 in the assay on UACC-62 and in the assay with HOP-62 was less than 0.01 µM each time.

Turning to `COc1ccc([C@]23OC[C@H](Cc4cc(OC)c(OC)cc42)[C@@H]3C)cc1OC`, the 50% growth inhibitory concentration (GI50) in the assay with OVCAR-3 is 2.4 µM; in the assay with SN12C it was 12 µM; in assay [1], 3.8 µM; in the assay with DU-145, 3.89 µM; with SF-539, 1.95 µM; with HCT-116, 2.75 µM. The results for the GI50 in the assay with UACC-62 and in the assay on HOP-62 were 6.92 µM and 2.4 µM, respectively.

Turning to `COc1cc([C@@H]2c3cc4c(cc3[C@H]3OC[C@@H]2[C@@H]3CO)OCO4)cc(OC)c1OC`, the 50% growth inhibitory concentration (GI50) is 24 µM with OVCAR-3; 58.9 µM in the assay with SN12C; 6.76 µM with MDA-MB-435 (human); 32.4 µM in assay [1]; 30.2 µM with DU-145; 17.8 µM in the assay on SF-539. Also, the concentration for 50% growth inhibition (GI50) in the assay on HCT-116 is 30.2 µM; in the assay with UACC-62, 18.2 µM; in the assay on HOP-62 it was 47.9 µM.

Consider `COc1cc2c(c(OC)c1OC)OC[C@H]1[C@H](CO)Cc3cc4c(cc3[C@@H]21)OCO4`, for which the GI50 is 5.13 µM in the assay on SR; 47.9 µM in the assay with NCI-H322M; 25.1 µM with OVCAR-3; 39.8 µM with OVCAR-4; 44.7 µM in the assay with SN12C; 19.1 µM in the assay with MDA-MB-435 (human). Further, the GI50 in assay [1] is 30.9 µM; in the assay with DU-145, 37.2 µM; in the assay on SF-539, 20.9 µM; in the assay with HCT-116 it was 30.2 µM; in the assay on UACC-62, 25.7 µM; in the assay with HOP-62, 52.5 µM. The GI50 in the assay on SNB-75 (setting [2]) was 42.7 µM.

With `COc1cc([C@]23OC[C@H](Cc4cc5c(cc42)OCO5)[C@@H]3COC(C)=O)cc(OC)c1OC`, the 50% growth inhibitory concentration (GI50) is 0.759 µM with SR; 4.37 µM with NCI-H322M; 2.14 µM in the assay on OVCAR-3; 4.27 µM in the assay on OVCAR-4; 5.01 µM in the assay on SN12C; 0.468 µM in the assay on MDA-MB-435 (human). In addition, the 50% growth inhibitory concentration (GI50) in assay [1] is 3.89 µM; in the assay on DU-145, 4.57 µM; with SF-539 it was 1.74 µM; with HCT-116, 2.34 µM; in the assay with UACC-62, 2.95 µM; in the assay with HOP-62, 4.27 µM. Further, in the assay on SNB-75 (setting [2]), the 50% growth inhibitory concentration (GI50) was 2 µM.

Take `COc1cc([C@]23OC[C@H](Cc4cc5c(cc42)OCO5)[C@H]3CO)cc(OC)c1OC`: the concentration for 50% growth inhibition (GI50) with OVCAR-3 is 0.182 µM; in the assay on SN12C, 4.79 µM; in the assay with MDA-MB-435 (human), 7.41 µM; in assay [1], 10.5 µM; with DU-145 it was 4.47 µM; with SF-539, 3.89 µM. In addition, the 50% growth inhibitory concentration (GI50) is 0.0437 µM in the assay with HCT-116, 0.0776 µM in the assay on UACC-62 and 0.219 µM with HOP-62.

Consider `COc1cc2c(c(OC)c1OC)OC[C@@H]1[C@H]2c2cc3c(cc2C[C@H]1C)OCO3`, for which the GI50 in the assay on SR was 19.1 µM; in the assay with NCI-H322M, greater than 75.9 µM; in the assay on OVCAR-3, 33.1 µM; in the assay with OVCAR-4, 37.2 µM; in the assay on SN12C, greater than 75.9 µM; in the assay on MDA-MB-435 (human), 11.5 µM. In addition, the GI50 is 38 µM in [1]; greater than 75.9 µM in the assay with DU-145; 20.9 µM in the assay with SF-539; 31.6 µM in the assay on HCT-116; 30.2 µM in the assay with UACC-62; greater than 75.9 µM with HOP-62. For the same compound, it took 12.3 µM to inhibit growth in the assay on SNB-75 (setting [2]) by half (GI50).

Take `COc1cc([C@@H]2c3cc4c(cc3[C@@H]3OC[C@H]2[C@@H]3CO)OCO4)cc(OC)c1OC`: the GI50 is 14.5 µM in the assay on OVCAR-3; 31.6 µM with SN12C; 3.89 µM in the assay with MDA-MB-435 (human); 23.4 µM in assay [1]; 39.8 µM in the assay on DU-145; 15.5 µM with SF-539. Besides, the GI50 is 29.5 µM with HCT-116, 26.9 µM in the assay on UACC-62 and 19.1 µM with HOP-62.

`COc1cc([C@]23OC[C@H](Cc4cc5c(cc42)OCO5)[C@H]3COC(C)=O)cc(OC)c1OC`: the 50% growth inhibitory concentration (GI50) is 25.7 µM in the assay with SN12C; 1.86 µM in the assay on MDA-MB-435 (human); 12.3 µM in assay [1]; 19.1 µM in the assay with SF-539; 13.8 µM in the assay with HCT-116; 10 µM in the assay with UACC-62. Besides, in the assay on HOP-62, growth was halved (GI50) at 25.1 µM.
